Compounds with a hit are over-represented: about 0.79% of the library has one in this group of screens.
bIAP activator: intestinal alkaline phosphatase (bovine) activation; activation factor at 20 µM; purified bovine IAP, CDP-star luminescence, 30 min; hits give high values; fold of DMSO-control signal, blank-subtracted; 200,000 compounds, 0.17% hits;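 active = activation factor of 2 or more at 20 µM, a signal rise over negative controls twice the positive control's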
bIAP inhibitor: intestinal alkaline phosphatase (bovine) inhibition | purified bovine IAP, CDP-star luminescence, 30 min | inhibition, % at 20 µM | 190,000 tested, under 10 active;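 active = over 50% inhibition of intestinal alkaline phosphatase at 20 µM in the single-dose screen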
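System: purified bovine intestinal alkaline phosphatase (IAP) enzyme; Input: IAP diluted 1/65,000,000 in the well; Measured by: CDP-star luminescence signal; Compound dosing: 20 µM single dose; Incubation: 30 min reaction at room temperature.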
mIAP inh: blocks mouse intestinal alkaline phosphatase; purified mouse IAP, CDP-Star luminescence, 30 min; inhibition, % at 10 µM; 330,000 compounds, 0.2% hits;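 active = inhibition of at least 40% at 10 µM in the primary screen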
hIAP act: human IAP activation; P09923; purified human IAP, CDP-Star luminescence, 30 min; hits give high values; 1 = vehicle-only enzyme, 0 = enzyme-free background; activation factor at 10 µM; 330,000 compounds, 0.16% hits;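 active = activation factor of the enzyme at least 2-fold when tested at 20 µM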
Target sequence (P09923 whole entry, looked up): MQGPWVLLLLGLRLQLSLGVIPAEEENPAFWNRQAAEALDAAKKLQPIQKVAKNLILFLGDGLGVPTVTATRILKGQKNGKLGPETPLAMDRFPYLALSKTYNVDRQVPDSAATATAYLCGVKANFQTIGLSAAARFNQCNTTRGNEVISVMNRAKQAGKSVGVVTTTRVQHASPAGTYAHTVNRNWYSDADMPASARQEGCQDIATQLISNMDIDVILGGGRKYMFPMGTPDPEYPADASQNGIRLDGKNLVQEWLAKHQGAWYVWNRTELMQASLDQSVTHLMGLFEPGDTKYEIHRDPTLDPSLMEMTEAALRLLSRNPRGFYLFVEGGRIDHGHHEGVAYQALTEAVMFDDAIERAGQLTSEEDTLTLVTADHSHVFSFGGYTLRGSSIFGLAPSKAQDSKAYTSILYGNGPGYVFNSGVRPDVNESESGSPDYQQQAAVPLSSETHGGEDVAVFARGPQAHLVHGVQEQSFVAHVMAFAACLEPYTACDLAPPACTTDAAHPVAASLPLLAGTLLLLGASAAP
mIAP activ: mouse IAP activation; activation factor at 10 µM; 330,000 compounds, 0.24% hits; AID 2805; muIAP, CDP-Star luminescence, 30 min; hits give high values; 1 = vehicle-only enzyme signal, 0 = enzyme-free wells;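 active = activation factor of at least 2 at 20 µM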
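System: mouse IAP enzyme. Reagent: CDP-Star chemiluminescent phosphatase substrate. Benchmarks: DMSO wells, no-enzyme wells. Times: 30 min enzyme-substrate-compound incubation at room temperature. Detection: luminescence from enzymatic CDP-Star hydrolysis. Doses: test compounds delivered from DMSO solution.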
hIAP inh: human IAP inhibition; P09923; purified IAP, CDP-Star luminescence, 30 min; inhibition, % at 10 µM; 330,000 compounds, 0.12% hits;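 active = inhibition reaching a set limit with compound at 10 µM in the primary screen, cut at about 35% in these data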
Large screens that a line does not name were inactive.

CCOc1ccc(C(=O)NCc2ccco2)cc1OC	none (no result: bIAP activator, bIAP inhibitor)
S=C(Nc1ccc(Oc2ccccc2)cc1)NC1CCCC1	mIAP activ 2.72
CC(Cc1cccs1)NC(=O)Nc1cccc(Cl)c1 (stereo unspecified)	mIAP activ 2.3
COc1cccc(NS(=O)(=O)c2cn(C)c(=O)n(C)c2=O)c1	bIAP activator 5.1
CCCCNC(=O)C(C#N)c1nc2ccccc2nc1N1CCN(c2ccccc2F)CC1 (stereo unspecified)	none
O=C(NCc1ccco1)c1ccccc1Br	none
CN1C(=O)CSc2ccc(NC(=O)NCc3ccccc3)cc21	none
CCC(C)NC(=O)C1CCN(C(=O)N(C)C)CC1 (stereo unspecified)	none
COc1cc(NC(=O)c2ccc3c(c2)OCO3)c2ncccc2c1	bIAP activator 10.6
CCN(CC(=O)Nc1ccc(NC(C)=O)cc1)C(=O)CCCSc1nc2ccccc2[nH]1	none (no result: bIAP activator, bIAP inhibitor)
Cn1nc(CC(=O)NC2CCCCCCCCCCC2)c2ccccc2c1=O	bIAP activator 2.3
CC(C)(C)c1ccc(NC(=O)Nc2ccc(F)cc2)cc1	mIAP activ 2.2
Cc1ccc(NC2=NC(C(=O)Nc3ccc(C)c(C)c3)CC(=O)N2)cc1 (stereo unspecified)	bIAP activator 2
Cc1ccc(SCCNC(=S)Nc2cc(C)cc(C)c2)cc1	mIAP activ 3.3
COc1ccc(CNC(=S)Nc2cccc(Cl)c2)cc1	mIAP activ 2.7 (no result: bIAP activator, bIAP inhibitor)
Fc1ccc(N2CCN(Cc3c[nH]c4ccccc34)CC2)cc1	hIAP inh 38 (no result: bIAP activator, bIAP inhibitor)
CSCc1nc2sc(C(=O)Nc3nc(C)cs3)c(C)c2c(=O)[nH]1	mIAP inh 42
O=C(Nc1cccc2cccnc12)c1ccc2c(c1)OCCO2	none
COc1ccc(CNC(=O)NCc2ccc(OC)c(OC)c2)cc1OC	none
O=C(Nc1ccc(F)cc1F)Nc1ccc(F)cc1F	none
CCOC(=O)c1sc(NC(=O)Nc2ccccc2)cc1C	none
CCO[C@@H]1OC(C(=O)N2CCN(Cc3ccc4c(c3)OCO4)CC2)=C[C@H](c2csc3ccccc23)[C@H]1CCCO	none
CCOC(=O)C1CCN(C(=O)C2(NC(=O)Nc3ccccc3Cl)CCCCC2)CC1	bIAP activator 3.5
Cc1ccc(N=C2NC(=O)/C(=C\c3ccco3)S2)cc1	mIAP inh 45
Cc1cc(OCC(=O)Nc2cccc(S(=O)(=O)N3CCCCC3)c2)ccc1Cl	mIAP activ 3.1 (no result: bIAP activator, bIAP inhibitor)
Cc1ccccc1Cn1nc(C)c(NC(=O)C2c3ccccc3Oc3ccccc32)c1C	mIAP activ 4.5
Cc1c(Cl)cccc1NC(=O)CCC(=O)N/N=C/c1ccc[nH]1	mIAP inh 51
CC(C)(C)CC(C)(C)NC(=S)Nc1ccc(S(=O)(=O)N2CCOCC2)cc1	mIAP activ 2.2
O=C(NCc1ccc2c(c1)OCO2)C1CCN(Cc2cnn(-c3ccccc3)c2-n2cccc2)CC1	bIAP activator 2.1
C=C1c2cc3c(cc2NC(=S)N1Cc1ccccc1)OCO3	none (no result: bIAP activator, bIAP inhibitor)
Cc1cccc(-n2ncc3c(NCc4ccco4)ncnc32)c1	none
CCc1cccc(CC)c1-n1c(SCC(=O)N2CCc3ccccc3C2)nnc1-c1cccnc1	none
COc1cc(/C=C2\COC/C(=C\c3ccc(O)c(OC)c3)C2=O)ccc1O	mIAP inh 41.7 (no result: bIAP activator, bIAP inhibitor)
Cc1cccc(N=C2NC(=O)/C(=C/C=C/c3ccco3)S2)c1	none (no result: mIAP inh, hIAP act, mIAP activ, hIAP inh)
Cc1noc(NS(=O)(=O)c2ccc(NC(=O)c3nn(-c4ccccc4)ccc3=O)cc2)c1C	none (no result: bIAP activator, bIAP inhibitor)
O=C(CN(C(=O)CNC(=O)c1ccco1)c1cccc(F)c1)NC1CCCCC1	none (no result: bIAP activator, bIAP inhibitor)
CCc1noc(C)c1C(=O)OCC(=O)Nc1ccc2c(c1)OCO2	none (no result: bIAP activator, bIAP inhibitor)
O=C(CCc1ccccc1)Nc1ccnn1C1CCN(C/C=C/c2ccccc2)CC1	none (no result: bIAP activator, bIAP inhibitor)
CCOC(=O)C(CC)(CC)C(=O)/C=C/c1cccc(Br)c1	none (no result: bIAP activator, bIAP inhibitor)
NC(=O)c1ccccc1OCC(=O)Nc1cccnc1Cl	none (no result: bIAP activator, bIAP inhibitor)
Cc1ccc(S(=O)(=O)Nc2ccc(NC(=O)Nc3cccc(C(F)(F)F)c3)cc2)cc1	mIAP activ 2.61
O=C(Nc1cc(Cl)cc(Cl)c1)C1CCC(=O)N1Cc1ccccc1Cl (stereo unspecified)	mIAP activ 2
CC(C)c1ccc(/C=C(\NC(=O)c2ccccc2)C(=O)NCCCN2CCOCC2)cc1	none (no result: bIAP activator, bIAP inhibitor)
CCN1CCN(c2ccc(N3CCN(C(=O)c4ccc(Br)o4)CC3)nn2)CC1	none (no result: bIAP activator, bIAP inhibitor)
OCc1nc2ccccc2n1C/C=C/c1ccccc1	bIAP activator 2.2
C/C(=N\Nc1nc(C)cc(-c2ccccc2)n1)c1cccc(N)c1	none (no result: bIAP activator, bIAP inhibitor)
O=C(Nc1ccccc1Cl)C1CCN(Cc2cnn(-c3ccccc3)c2-n2cccc2)CC1	none
C[C@H](CO)N1C[C@H](C)[C@@H](CN(C)S(=O)(=O)c2cccs2)Oc2ccc(NC(=O)Nc3ccc4c(c3)OCO4)cc2C1=O	mIAP activ 2.2 (no result: bIAP activator, bIAP inhibitor)
OC[C@@H]1[C@@H](c2ccc(F)cc2)C(c2cccc(Cl)c2)=NN1c1ccccc1	mIAP activ 2.13 (no result: bIAP activator, bIAP inhibitor, hIAP act, hIAP inh)
CCn1c2ccccc2c2cc(NC(=O)C3CCN(S(=O)(=O)c4cccs4)CC3)ccc21	mIAP activ 2.96
C=CCN(c1ccccc1)S(=O)(=O)c1cccc(C(=O)NC2CCN(Cc3ccccc3)CC2)c1	none (no result: bIAP activator, bIAP inhibitor)
Cc1cc(C(=O)Nc2c(C)nn(Cc3ccc(F)cc3)c2C)on1	none
N#C/C(=C/c1ccc(N2CCCCC2)o1)C(=O)Nc1ccc(Cl)cc1	hIAP inh 38
Cc1cccc(S(=O)Cc2ccc(C(=O)N3CCOCC3)o2)c1 (stereo unspecified)	none (no result: bIAP activator, bIAP inhibitor)
CC(=O)Nc1ccc(OCc2ccc3c(c2)OCO3)cc1	none (no result: bIAP activator, bIAP inhibitor)
O=C(NCc1ccccc1)c1nc2c(nnn2Cc2cccc(Cl)c2)c(=O)[nH]1	bIAP activator 2.2
COC(=O)c1ccc(NC(=S)NCCC2=CCCCC2)cc1	mIAP activ 2.5
CCCCNc1nc2ccccc2[nH]1	bIAP activator 3.1
Cc1ccc(C)c(CN2CCC(CNC(=O)Nc3ccc(Br)cc3F)CC2)c1	mIAP activ 3.2 (no result: bIAP activator, bIAP inhibitor)
COc1ccc(-c2noc(CNC(=O)c3ccc4c(c3)OCO4)n2)cc1OC	none (no result: bIAP activator, bIAP inhibitor)
COc1ccc2c(c1)c(=O)cc(C)n2CC(=O)NCc1ccco1	bIAP activator 5.3
COc1ccc(-n2nnc3c(SC(C(C)=O)C(=O)N(C)C)ncnc32)cc1 (stereo unspecified)	none (no result: bIAP activator, bIAP inhibitor)
Cc1ccc2[nH]nc(C(=O)N3CCCC(C(=O)c4ccc(Cl)cc4)C3)c2c1 (stereo unspecified)	none
